Key:
[1] = test system: Human immunodeficiency virus 1; assay: Cytotoxicity against HIV-1 (HTLV-IIIB) in MT-4 cells; type: functional; details: Human immunodeficiency virus 1, MT4
Summary of the method: (§1)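 MT-4 cells were infected with the HIV-1 strain named in the line and cultured with the test compound for 4 days. Viable cells were then counted by the MTT method. EC50 is the 50% effective antiviral concentration and CC50 the 50% cytotoxic concentration, each the mean of at least two separate experiments.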

[2] = test system: Human immunodeficiency virus 1; assay: Antiviral activity against HIV-1 (HTLV-IIIB) in MT-4 cells; type: functional, organism-based; details: Human immunodeficiency virus 1, MT4; summary of the method: as §1
[3] = test system: MOLT-4; assay: Percentage inhibition of HIV-1-induced giant cell (syncytia) formation using MOLT-4 cell at 500 uM; type: functional; details: Homo sapiens
Summary of the method: (§2)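 MOLT-4 cells (5×10^4/well) were cocultured with an equal number of chronically infected MOLT-4/HTLV-III_B cells at various compound concentrations for 24 h. Cell clusters were then broken by gentle pipetting, and giant cells were counted under the microscope.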

[4] = test system: MOLT-4; assay: Percentage inhibition of HIV-1-induced giant cell (syncytia) formation using MOLT-4 cell at 100 uM; type: functional; details: Homo sapiens; summary of the method: as §2
[5] = test system: MOLT-4; assay: Percentage inhibition of HIV-1-induced giant cell (syncytia) formation using MOLT-4 cell at 20 uM; type: functional; details: Homo sapiens; summary of the method: as §2
[6] = test system: MOLT-4; assay: Percentage inhibition of HIV-1-induced giant cell (syncytia) formation using MOLT-4 cell at 4 uM; type: functional; details: Homo sapiens; summary of the method: as §2
[7] = test system: MOLT-4; assay: Inhibition of HIV-1-induced giant cell (syncytia) formation using MOLT-4 cell; type: functional, cell-based; details: Homo sapiens; summary of the method: as §2
[8] = test system: MT4; assay: Cytotoxicity against HIV-1 in MT-4 cells was evaluated by using a clinical strain (HE); type: functional; details: Homo sapiens; summary of the method: as §1
[9] = test system: MT4; assay: Antiviral activity against HIV-1 in MT-4 cells was evaluated by using a clinical strain (HE); type: functional, cell-based; details: Homo sapiens; summary of the method: as §1
[10] = test system: MOLT-4; assay: Percentage inhibition of HIV-1-induced giant cell (syncytia) formation using MOLT-4 cell at 0.8 uM; type: functional; details: Homo sapiens; summary of the method: as §2
[11] = test system: Human immunodeficiency virus 1; assay: Cytotoxic concentration against HIV-1 (HTLV-IIIB) in peripheral blood lymphocytes; type: functional
[12] = test system: Human immunodeficiency virus 1; assay: Antiviral concentration against HIV-1 (HTLV-IIIB) in peripheral blood lymphocytes; type: functional, organism-based

Row | EC50 [2] | SMILES | CC50 [1] | also measured
1 | > 500 µM | O=C(CCCCCCCCC(=O)Nc1ccc(S(=O)(=O)O)c2ccccc12)Nc1ccc(S(=O)(=O)O)c2ccccc12 | > 500 µM | –
2 | 11 µM | O=C(O)c1cc(NS(=O)(=O)c2cc(S(=O)(=O)Nc3cc(C(=O)O)c(O)c(S(=O)(=O)O)c3)cc(S(=O)(=O)Nc3cc(C(=O)O)c(O)c(S(=O)(=O)O)c3)c2)cc(S(=O)(=O)O)c1O | > 500 µM | –
3 | 52.5 µM | O=C(O)c1cc(NS(=O)(=O)c2ccc(-c3ccc(S(=O)(=O)Nc4cc(C(=O)O)c(O)c(S(=O)(=O)O)c4)cc3)cc2)cc(S(=O)(=O)O)c1O | 247 µM | inhibition at 500 µM [3]: 100%; inhibition at 100 µM [4]: 94%; inhibition at 20 µM [5]: 22%; inhibition at 4 µM [6]: 0%; IC50 [7]: 37 µM; CC50 [8]: > 100 µM; EC50 [9]: 7.5 µM; inhibition at 0.8 µM [10]: 3%
4 | > 100 µM | O=S(=O)(O)c1cccc2ccc(OS(=O)(=O)c3ccc(-c4ccc(S(=O)(=O)Oc5ccc6cccc(S(=O)(=O)O)c6c5)cc4)cc3)cc12 | 100 µM | –
5 | > 168 µM | O=S(=O)(O)c1cc(S(=O)(=O)O)c2cc(OS(=O)(=O)c3cccc4c(S(=O)(=O)Oc5ccc6cc(S(=O)(=O)O)cc(S(=O)(=O)O)c6c5)cccc34)ccc2c1 | > 500 µM | –
6 | 8.3 µM | O=S(=O)(O)c1cc(O)c2c(NS(=O)(=O)c3ccc(-c4ccc(S(=O)(=O)Nc5cc(S(=O)(=O)O)cc6cc(S(=O)(=O)O)cc(O)c56)cc4)cc3)cc(S(=O)(=O)O)cc2c1 | 320 µM | CC50 [11]: 38 µM; EC50 [12]: 9.2 µM
7 | 40 µM | O=S(=O)(O)c1cc(S(=O)(=O)O)c2cc(OS(=O)(=O)c3ccc(-c4ccc(S(=O)(=O)Oc5ccc6cc(S(=O)(=O)O)cc(S(=O)(=O)O)c6c5)cc4)cc3)ccc2c1 | 224 µM | –
8 | 43 µM | O=S(=O)(O)c1ccc2cc(OS(=O)(=O)c3ccc(-c4ccc(S(=O)(=O)Oc5cc6ccc(S(=O)(=O)O)cc6cc5S(=O)(=O)O)cc4)cc3)c(S(=O)(=O)O)cc2c1 | > 500 µM | –
9 | > 500 µM | Nc1ccc(S(=O)(=O)O)c2cccc(S(=O)(=O)O)c12 | > 500 µM | –
10 | > 55 µM | O=S(=O)(O)c1cccc2ccc(OS(=O)(=O)c3cccc4c(S(=O)(=O)Oc5ccc6cccc(S(=O)(=O)O)c6c5)cccc34)cc12 | 144 µM | –

The next lines start with the compound.

Row | SMILES | EC50 [2] | CC50 [1] | also measured
11 | O=C(CCCCCCC(=O)Nc1ccc(S(=O)(=O)O)c2cccc(S(=O)(=O)O)c12)Nc1ccc(S(=O)(=O)O)c2cccc(S(=O)(=O)O)c12 | 242 µM | > 500 µM | –
12 | O=S(=O)(O)c1cc(S(=O)(=O)O)c2cc(O)ccc2c1 | > 500 µM | > 500 µM | –
13 | O=C(O)c1cc(NS(=O)(=O)c2cccc3c(S(=O)(=O)Nc4cc(C(=O)O)c(O)c(S(=O)(=O)O)c4)cccc23)cc(S(=O)(=O)O)c1O | 52.5 µM | > 500 µM | –
14 | O=C(CCC(=O)Nc1ccc(S(=O)(=O)O)c2ccccc12)Nc1ccc(S(=O)(=O)O)c2ccccc12 | > 500 µM | > 500 µM | –
15 | O=C(CCCCCCCCCCC(=O)Nc1cc(S(=O)(=O)O)cc2cc(S(=O)(=O)O)cc(O)c12)Nc1cc(S(=O)(=O)O)cc2cc(S(=O)(=O)O)cc(O)c12 | 44 µM | 430 µM | inhibition at 500 µM [3]: 100%; inhibition at 100 µM [4]: 100%; inhibition at 20 µM [5]: 40%; inhibition at 4 µM [6]: 11%; IC50 [7]: 26 µM; CC50 [8]: > 100 µM; EC50 [9]: 12.5 µM; inhibition at 0.8 µM [10]: 0%
16 | O=C(CCCCCCC(=O)Nc1cc(S(=O)(=O)O)cc2cc(S(=O)(=O)O)cc(O)c12)Nc1cc(S(=O)(=O)O)cc2cc(S(=O)(=O)O)cc(O)c12 [listing 1 of 2 here] | – | – | CC50 [8]: > 100 µM; EC50 [9]: 2.2 µM
17 | O=C(CCCCCCCCC(=O)Nc1cc(S(=O)(=O)O)cc2cc(S(=O)(=O)O)cc(O)c12)Nc1cc(S(=O)(=O)O)cc2cc(S(=O)(=O)O)cc(O)c12 [listing 1 of 2 here] | – | – | CC50 [8]: > 100 µM; EC50 [9]: 3.9 µM
18 | Nc1ccc(S(=O)(=O)O)c2ccccc12 | > 500 µM | > 500 µM | –
19 | Nc1cc(S(=O)(=O)O)cc2cc(S(=O)(=O)O)cc(O)c12 | > 529 µM | > 529 µM | –
20 | O=C(CCCCCCCCC(=O)Nc1ccc(S(=O)(=O)O)c2cccc(S(=O)(=O)O)c12)Nc1ccc(S(=O)(=O)O)c2cccc(S(=O)(=O)O)c12 | 66.5 µM | > 500 µM | –
21 | Cc1cc(C)c(S(=O)(=O)Nc2cc(C(=O)O)c(O)c(S(=O)(=O)O)c2)c(C)c1S(=O)(=O)Nc1cc(C(=O)O)c(O)c(S(=O)(=O)O)c1 | 57 µM | > 500 µM | –
22 | O=C(CCCCCCC(=O)Nc1ccc(S(=O)(=O)O)c2ccccc12)Nc1ccc(S(=O)(=O)O)c2ccccc12 | > 500 µM | > 500 µM | –
23 | O=C(CCCCCC(=O)Nc1ccc(S(=O)(=O)O)c2cccc(S(=O)(=O)O)c12)Nc1ccc(S(=O)(=O)O)c2cccc(S(=O)(=O)O)c12 | 143 µM | > 500 µM | –
24 | O=S(=O)(O)c1cc(S(=O)(=O)O)c2cc(NS(=O)(=O)c3ccc(-c4ccc(S(=O)(=O)Nc5ccc6cc(S(=O)(=O)O)cc(S(=O)(=O)O)c6c5)cc4)cc3)ccc2c1 | 29.5 µM | > 500 µM | inhibition at 500 µM [3]: 100%; inhibition at 100 µM [4]: 100%; inhibition at 20 µM [5]: 34%; inhibition at 4 µM [6]: 21%; IC50 [7]: 29 µM; CC50 [8]: > 100 µM; EC50 [9]: 8.1 µM; inhibition at 0.8 µM [10]: 6%
25 | O=C(CCCCCCCCCCC(=O)Nc1ccc(S(=O)(=O)O)c2cccc(S(=O)(=O)O)c12)Nc1ccc(S(=O)(=O)O)c2cccc(S(=O)(=O)O)c12 | 46 µM | > 500 µM | –
26 | Cc1ccc(C(=O)Nc2ccc(S(=O)(=O)O)c3cc(S(=O)(=O)O)cc(S(=O)(=O)O)c23)cc1NC(=O)c1cccc(NC(=O)Nc2cccc(C(=O)Nc3cc(C(=O)Nc4ccc(S(=O)(=O)O)c5cc(S(=O)(=O)O)cc(S(=O)(=O)O)c45)ccc3C)c2)c1 [SURAMIN] | – | – | CC50 [8]: 47 µM; EC50 [9]: 8 µM
27 | O=S(=O)(O)c1ccc2cc(NS(=O)(=O)c3ccc(-c4ccc(S(=O)(=O)Nc5cc6ccc(S(=O)(=O)O)cc6cc5S(=O)(=O)O)cc4)cc3)c(S(=O)(=O)O)cc2c1 | 41 µM | > 500 µM | –
28 | O=S(=O)(O)c1cc(S(=O)(=O)O)c2cc(NS(=O)(=O)c3cccc4c(S(=O)(=O)Nc5ccc6cc(S(=O)(=O)O)cc(S(=O)(=O)O)c6c5)cccc34)ccc2c1 | 14 µM | > 500 µM | –
29 | O=C(CCCCCCCCC(=O)Nc1cc(S(=O)(=O)O)cc2cc(S(=O)(=O)O)cc(O)c12)Nc1cc(S(=O)(=O)O)cc2cc(S(=O)(=O)O)cc(O)c12 [listing 2 of 2 here] | 3.9 µM | > 100 µM | inhibition at 500 µM [3]: 100%; inhibition at 100 µM [4]: 100%; inhibition at 20 µM [5]: 35%; inhibition at 4 µM [6]: 30%; IC50 [7]: 29 µM; inhibition at 0.8 µM [10]: 0%
30 | Cc1ccc(C(=O)Nc2ccc(S(=O)(=O)O)c3cc(S(=O)(=O)O)cc(S(=O)(=O)O)c23)cc1NC(=O)c1cccc(NC(=O)Nc2cccc(C(=O)Nc3cc(C(=O)Nc4ccc(S(=O)(=O)O)c5cc(S(=O)(=O)O)cc(S(=O)(=O)O)c45)ccc3C)c2)c1 [SURAMIN HEXASODIUM] | 8.2 µM | 250 µM | –
31 | Nc1ccc2cc(S(=O)(=O)O)cc(S(=O)(=O)O)c2c1 | > 500 µM | > 500 µM | –
32 | O=C(Nc1ccc(S(=O)(=O)O)c2cccc(S(=O)(=O)O)c12)c1ccc(C(=O)Nc2ccc(S(=O)(=O)O)c3cccc(S(=O)(=O)O)c23)cc1 | > 197 µM | > 500 µM | –
33 | O=C(CCCCCCC(=O)Nc1cc(S(=O)(=O)O)cc2cc(S(=O)(=O)O)cc(O)c12)Nc1cc(S(=O)(=O)O)cc2cc(S(=O)(=O)O)cc(O)c12 [listing 2 of 2 here] | 2.9 µM | 360 µM | CC50 [11]: 20 µM; EC50 [12]: 1.3 µM; inhibition at 500 µM [3]: 100%; inhibition at 100 µM [4]: 100%; inhibition at 20 µM [5]: 96%; inhibition at 4 µM [6]: 31%; IC50 [7]: 6.4 µM; inhibition at 0.8 µM [10]: 6%

Reference: ChEMBL document CHEMBL1126731, “Structure-activity relationship studies with symmetric naphthalenesulfonic acid derivatives. Synthesis and influence of spacer and naphthalenesulfonic acid moiety on anti-HIV-1 activity” (J Med Chem, 1993)
